Data reported in PMC7066653 (ACS Omega, 2020).
≈ marks a conversion by molar mass, not a printed value.

Key:
[1] = 9 (b3); cited from earlier work
[2] = Aqueous solubility of ATXP and ATX at 25 °C, by HPLC; assay type: physicochemical; settings: for solubility at 1 h: 25 °C, thermodynamic from solid
Summary of the method: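 Excess solid was added to 1 mL of ultrapure water, 0.9% NaCl (pH 7.4) or PBS (pH 7.4) and held at 25 °C. Samples were taken at 1, 24 and 48 h, filtered (0.22 μm) and quantified by HPLC (C18; 75% methanol/water with 1% TFA; 1 mL/min; 350 nm). Experiments were repeated three times and reported as mean ± SD.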

[3] = tested on: focal cerebral ischemia-reperfusion injury (MCAO); set-up: species or system Sprague-Dawley rats; settings: rat, in vivo
[4] = tested on: focal cerebral ischemia-reperfusion injury (MCAO); experiment: Neurological deficit; assay type: in vivo, Sprague-Dawley rats; settings: edaravone 6 mg/kg iv, single dose, P = 0.4298

For `COc1ccc(-c2cc(=S)ss2)cc1` [ATT, Anethol trithione], the water solubility [1] is given as 0.38 µg/mL (≈ 1.58 µM).

With `Oc1ccc(-c2cc(=S)ss2)cc1` [ATX, 5-(4-hydroxyphenyl)-3H-1,2-dithiole3-thione] the solubility at 1 h ([2]; 0.9% NaCl solution, pH 7.4, saline or isotonic) was < 0.8 µg/mL, the solubility at 1 h ([2]; PBS, pH 7.4, aqueous buffer) was < 0.8 µg/mL and the solubility at 1 h ([2]; ultrapure water, water) was 0.8 ± 0.02 µg/mL (≈ 3.53 µM).

With `CC1=NN(c2ccccc2)C(=O)C1` [edaravone] the “solubility in saline, in words” value ([2]; saline (0.9%)) was “freely soluble”, the “infarct volume vs vehicle” value [3] was “significant reductions in infarct volume” and the “neurological deficit score, 24 h vs 0 h after reperfusion” value [4] was “did not exhibit increased neurological scores”.
